The source of these data is ChEMBL document CHEMBL1131187, “Synthesis, activity, and molecular modeling of new 2, 4-dioxo-5-(naphthylmethylene)-3-thiazolidineacetic acids and 2-thioxo analogues as potent aldose reductase inhibitors” (J Med Chem, 1998).

Usually IC50 stands for the concentration needed to halve the response being measured. Read a low IC50 as greater potency in that assay.

For the assay, the target named is Aldo-keto reductase family 1 member B1 (Bos taurus, UniProt P16116). The experiment in a line: Evaluated in vitro for the inhibition of Aldose reductase. It counts as functional. In outline:
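Partially purified enzyme from beef lenses homogenized in 96 mM phosphate buffer pH 6.2 at 4 °C; supernatant after 1 h centrifugation at 4 °C. Assay at 37 °C in 96 mM phosphate pH 6.2 with NADPH (0.18 mM) and DL-glyceraldehyde (1 mM). Reaction started with NADPH; A340 decrease followed. Blanks included. Four concentrations, five measures each; IC50 by linear regression of % inhibition vs log concentration.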

As to `COc1c(/C=C2\SC(=O)N(CC(=O)O)C2=O)ccc2ccccc12`, it took 150 nM to reach half-maximal inhibition (IC50).
`O=C(O)CN1C(=O)S/C(=C\c2cc3ccccc3cc2Cl)C1=O` displayed an IC50 of 48 nM.
As for `COc1c(/C=C2\SC(=S)N(CC(=O)O)C2=O)ccc2ccccc12`, the figure is 9 nM; as for `O=C(O)CN1C(=O)S/C(=C\c2ccc3ccccc3c2)C1=O`, 269 nM; as for `COc1cc2ccccc2cc1/C=C1\SC(=O)N(CC(=O)O)C1=O`, 128 nM.
As for `O=C(O)CN1C(=O)/C(=C/c2ccc3ccccc3c2)SC1=S`, the figure is 96 nM; as for `COc1cc2ccccc2cc1/C=C1\SC(=S)N(CC(=O)O)C1=O`, 20 nM; as for `COc1ccc2cc(/C=C3\SC(=O)N(CC(=O)O)C3=O)ccc2c1`, 101 nM.
As for `COc1ccc2cc(/C=C3\SC(=S)N(CC(=O)O)C3=O)ccc2c1`, the figure is 67 nM; as for `O=C(O)CN1C(=O)/C(=C/c2ccc3ccccc3c2[N+](=O)[O-])SC1=S`, 79 nM; as for `O=C(O)CN1C(=O)S/C(=C\c2ccc3ccccc3c2Br)C1=O`, 51 nM.
For the compound `O=C(O)CN1C(=O)S/C(=C\c2cc3ccccc3cc2Br)C1=O`, the half-maximal inhibitory concentration (IC50) was found to be 153 nM.
As for `O=C(O)CN1C(=O)/C(=C/c2ccc3ccccc3c2Br)SC1=S`, the figure is 11 nM; as for `O=C(O)CN1C(=O)/C(=C/c2cc3ccccc3cc2Br)SC1=S`, 15 nM; as for `O=C(O)Cc1nn(Cc2ccc(Br)cc2F)c(=O)c2ccccc12` [PONALRESTAT], 7 nM.
